Results on 75 variants are retold here after the RNAGym collection of RNA variant scans (doi:10.1126/science.aae0568).

The chains are these.
B1: tRNA (parent)
chain: GUUCCGUUGGCGUAAUGGUAACGCGUCUCCCUCCUAAGGAGAAGACUGCGGGUUCGAGUCCCGUACGGAACG

Variants at the floor of the assay were thinned out.

The data set covers variants of B1. In words: yeast fitness relative to wild type (ratio to wild type); higher = fitter; tRNA-Arg(CCU), competitive growth, 37 C, YPD. The procedure, abridged: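 Variants of the tRNA-Arg(CCU) gene, chemically synthesised with a 3% per-site mutation rate at 69 sites, were placed at the native genomic locus in Saccharomyces cerevisiae. The pooled strains were competed in YPD at 37°C for 24 hours in six parallel replicates. Gene amplicons from the start population and from each end population were read by 100-nucleotide paired-end sequencing. Darwinian fitness relative to wild type came from changes in genotype frequencies; genotypes needed ≥ 100 starting reads, and estimates < 0.5 were set to 0.5.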
Turning to GUUCCGUUGGCGUAAUGGUAACGCGUCUCCCUCCUAAGGAGAAGACUGUGGGUUCGAGUCCCGUACGGAUCG, the yeast fitness is 1.
The figure for GUUCCGUUGGCGUAAUGGUAACGCGUCUCCCUCCUAAGGAGAAGACUGUGGGUUCGAGUCCGGUACGCAACG is 0.536; for GUUCCGUUGGCGUAAUGGUAACGCGUCUCCCUCCUAAGGAGAAGACUGUGGGUUCGUGUCCCGUACCGAACG it is no more than 0.5; for GUUCCGUUGGCGUAAUGGUAACGCGUCUCCCUCCUAAGGAGAAGACUGUGGGUUCGAGUCCCGUACAGAACG it is 0.879.
For GUUCCGUUGGCGUAAUGGUAACGCGUCUCCCUCCUAAGGAGAAGACUGUGGGUUCGAGUCCCGUACGCAACG, the yeast fitness was determined as 0.801.
As for GUUCCGUUGGCGUAAUGGUAACGCGUCUCCCUCCUAAGGAGAAGACUGUGCGUUCGAGUCCCGUACGAAACG, the yeast fitness was no more than 0.5.
The figure for GUUCCGUUGGCGUAAUGGUAACGCGUCUCCCUCCUAAGGAGAAGACUGUGCGUUAGAGUCCCGUACGGAACG is 0.618.
The figure for GUUCCGUUGGCGUAAUGGUAACGCGUCUCCCUCCUAAGGAGAAGACUGCAGGUUCGAGUCCCGUACGGAACG is 1; for GUUCCGUUGGCGUAAUGGUAACGCGUCUCCCUCCUAAGGAGAAGACUGUGGGUUCGAGUCCCGUACGCUACG it is 0.569.
For the variant GUUCCGUUGGCGUAAUGGUAACGCGUCUCCCUCCUAAGGAGAAGACUGUGGGUUCGAGUCCCGUACGGUGCG, the yeast fitness turned out to be 0.687.
Regarding GUUCCGUUGGCGUAAUGGUAACGCGUCUCCCUCCUAAGGAGAAGACUGUGGGUUCGAGUCCUGUACGGAACG, the yeast fitness amounted to 0.869.
Turning to GUUCCGUUGGCGUAAUGGUAACGCGUCUCCCUCCUAAGGAGAAGACUGUGGGUUCGAGUCCAGUACGGAACG, the yeast fitness came out at 0.787.
Consider GUUCCGUUGGCGUAAUGGUAACGCGUCUCCCUCCUAAGGAGAAGACUGUGGGUUCGAGUCCCGUUCGGAUCG, for which the yeast fitness came out at 0.657.
Turning to GUUCCGUUGGCGUAAUGGUAACGCGUCUCCCUCCUAAGGAGAAGACUGGGGGUUCGAGUCCCCUACGGAACG, the yeast fitness is 0.967.
For the variant GUUCCGUUGGCGUAAUGGUAACGCGUCUCCCUCCUAAGGAGAAGACUGGGGGUUCGAGUCCCAUACGGAACG, the yeast fitness stood at 0.86.
On to GUUCCGUUGGCGUAAUGGUAACGCGUCUCCCUCCUAAGGAGAAGACUGUGGGUUCGAGUGCCGUACGGAACG, for which the yeast fitness came out at 0.609.
Consider GUUCCGUUGGCGUAAUGGUAACGCGUCUCCCUCCUAAGGAGAAGACUGUGGGUUCGAGUACCGUACGGAACG, for which the yeast fitness came to 0.668.
Take GUUCCGUUGGCGUAAUGGUAACGCGUCUCCCUCCUAAGGAGAAGACUGUGGGUUCGAGUCCCGUGCGGAACG: the yeast fitness was 0.942.
For GUUCCGUUGGCGUAAUGGUAACGCGUCUCCCUCCUAAGGAGAAGACUGUGGGUUCGCGUCCCGUACGGAACG, the yeast fitness was found to be 0.78.
Regarding GUUCCGUUGGCGUAAUGGUAACGCGUCUCCCUCCUAAGGAGAAGACUGUGCGUUCGAGUCCCGCACGAAACG, the yeast fitness is no more than 0.5.
GUUCCGUUGGCGUAAUGGUAACGCGUCUCCCUCCUAAGGAGAAGACUGUGGGUACGAGUCCCGUACGGAACG: the yeast fitness came to 0.736.
Turning to GUUCCGUUGGCGUAAUGGUAACGCGUCUCCCUCCUAAGGAGAAGACUGUGGGUCCGAGUCCCGUACGGAACG, the yeast fitness worked out at 0.864.
The value for GUUCCGUUGGCGUAAUGGUAACGCGUCUCCCUCCUAAGGAGAAGACUGGGGGUUCGAGUCCCGUACGAAACG was 0.953.
For GUUCCGUUGGCGUAAUGGUAACGCGUCUCCCUCCUAAGGAGAAGACUGGGGGUUCGAGUCCCGUACGCAACG, the yeast fitness was found to be 0.704.
For the variant GUUCCGUUGGCGUAAUGGUAACGCGUCUCCCUCCUAAGGAGAAGACUGUGGGUUCGAGUCCUGUACAGAACG, the yeast fitness was determined as 0.573.
Regarding GUUCCGUUGGCGUAAUGGUAACGCGUCUCCCUCCUAAGGAGAAGACUGUGGGUUCGAGUCCCGUACGGCACG, the yeast fitness was found to be 1.01.
The value for GUUCCGUUGGCGUAAUGGUAACGCGUCUCCCUCCUAAGGAGAAGACUGCAGGUUCGAGUCCCGUACGGAGCG was 1.06; that for GUUCCGUUGGCGUAAUGGUAACGCGUCUCCCUCCUAAGGAGAAGACUGUGGCUUCGAGUCCCGUACGGAACG was 0.547.
The value for GUUCCGUUGGCGUAAUGGUAACGCGUCUCCCUCCUAAGGAGAAGACUGUGGGUUCGAGUCCCGUAUGGAACG was 0.968; that for GUUCCGUUGGCGUAAUGGUAACGCGUCUCCCUCCUAAGGAGAAGACUGUGGGUUCGAGUCCCGUAAGGAACG was 0.815.
Regarding GUUCCGUUGGCGUAAUGGUAACGCGUCUCCCUCCUAAGGAGAAGACUGUGGGUUCGAGUCCCGUAGGGAACG, the yeast fitness turned out to be 0.752.
For GUUCCGUUGGCGUAAUGGUAACGCGUCUCCCUCCUAAGGAGAAGACUGUGGCUUCGCGUCCCCUACGGAACG, the yeast fitness is no more than 0.5.
For the variant GUUCCGUUGGCGUAAUGGUAACGCGUCUCCCUCCUAAGGAGAAGACUGUGGGUUUGAGUCUCGUACGGAACG, the yeast fitness turned out to be 0.559.
For the variant GUUCCGUUGGCGUAAUGGUAACGCGUCUCCCUCCUAAGGAGAAGACUGUGGGUUCGAGACCCGUUCGGAACG, the yeast fitness is no more than 0.5.
Consider GUUCCGUUGGCGUAAUGGUAACGCGUCUCCCUCCUAAGGAGAAGACUGUGGGUUCGAGACACGUACGGAACG, for which the yeast fitness is no more than 0.5.
With GUUCCGUUGGCGUAAUGGUAACGCGUCUCCCUCCUAAGGAGAAGACUGGGGGUUCGAGUCCCGUACCGAACG, the yeast fitness was 0.84.
As to GUUCCGUUGGCGUAAUGGUAACGCGUCUCCCUCCUAAGGAGAAGACUGUGGGAUCGAGUCCCGUAUGGAUCG, the yeast fitness is no more than 0.5.
The figure for GUUCCGUUGGCGUAAUGGUAACGCGUCUCCCUCCUAAGGAGAAGACUGGGGGUUCGAGUCCCAUAUGGAACG is 0.524; for GUUCCGUUGGCGUAAUGGUAACGCGUCUCCCUCCUAAGGAGAAGACUGUGGGUUCCAGUCCCGUACGGACCG it is no more than 0.5; for GUUCCGUUGGCGUAAUGGUAACGCGUCUCCCUCCUAAGGAGAAGACUGUGGGUUCGAGGCCCGUACGGAACG it is 0.904.
Take GUUCCGUUGGCGUAAUGGUAACGCGUCUCCCUCCUAAGGAGAAGACUGUGGGUUCGAGACCCGUACGGAACG: the yeast fitness is 0.852.
The value for GUUCCGUUGGCGUAAUGGUAACGCGUCUCCCUCCUAAGGAGAAGACUGUGGGUUCGAGUCGCGUACGGAACG was 0.689.
Consider GUUCCGUUGGCGUAAUGGUAACGCGUCUCCCUCCUAAGGAGAAGACUGUGGGUUAGAGUCCUGUACGGAACG, for which the yeast fitness came out at 0.699.
For GUUCCGUUGGCGUAAUGGUAACGCGUCUCCCUCCUAAGGAGAAGACUGGGGGAUCGAGUCCCGUACGGAACG, the yeast fitness was determined as 0.627.
In the case of GUUCCGUUGGCGUAAUGGUAACGCGUCUCCCUCCUAAGGAGAAGACUGUGGGUUAGAGUCCCGUAUGGAACG, the yeast fitness came out at 0.514.
In the case of GUUCCGUUGGCGUAAUGGUAACGCGUCUCCCUCCUAAGGAGAAGACUGUGGGUUCGAGUCCUGUACGGUACG, the yeast fitness worked out at 0.948.
Regarding GUUCCGUUGGCGUAAUGGUAACGCGUCUCCCUCCUAAGGAGAAGACUGGGGGUUCGAGACCCGUACGGAACG, the yeast fitness came out at 0.785.
In the case of GUUCCGUUGGCGUAAUGGUAACGCGUCUCCCUCCUAAGGAGAAGACUGGGGGUUCGAGCCCCGUACGGAACG, the yeast fitness turned out to be 0.761.
With GUUCCGUUGGCGUAAUGGUAACGCGUCUCCCUCCUAAGGAGAAGACUGUGGGUUCGAGUCCCGUACAGUACG, the yeast fitness was no more than 0.5.
With GUUCCGUUGGCGUAAUGGUAACGCGUCUCCCUCCUAAGGAGAAGACUGGGGGUUCCAGUCCCGUACGGAUCG, the yeast fitness worked out at 0.55.
On to GUUCCGUUGGCGUAAUGGUAACGCGUCUCCCUCCUAAGGAGAAGACUGUGGGUCGGAGUCCCGUACGGAACG, for which the yeast fitness amounted to 0.548.
As for GUUCCGUUGGCGUAAUGGUAACGCGUCUCCCUCCUAAGGAGAAGACUGCAGGUUCGAGUCCCGUUCGGAACG, the yeast fitness came to 0.703.
Take GUUCCGUUGGCGUAAUGGUAACGCGUCUCCCUCCUAAGGAGAAGACUGGGGGUGCGAGUCCCGUACGGUACG: the yeast fitness was no more than 0.5.
For the variant GUUCCGUUGGCGUAAUGGUAACGCGUCUCCCUCCUAAGGAGAAGACUGUGGGUUCGAGUCCCGUACUGCACG, the yeast fitness came to 0.542.
Take GUUCCGUUGGCGUAAUGGUAACGCGUCUCCCUCCUAAGGAGAAGACUGUGCGUUCGAGUCCCGUACGGAACG: the yeast fitness was determined as 0.756.
For GUUCCGUUGGCGUAAUGGUAACGCGUCUCCCUCCUAAGGAGAAGACUGUGAGUUCGAGUCCCGUACGGAACG, the yeast fitness worked out at 0.737.
Turning to GUUCCGUUGGCGUAAUGGUAACGCGUCUCCCUCCUAAGGAGAAGACUGUGGGUUCGAGUCCCGCACGGAACG, the yeast fitness was 0.921.
Regarding GUUCCGUUGGCGUAAUGGUAACGCGUCUCCCUCCUAAGGAGAAGACUGUGGGUUCGAGUCCCGAACGGAACG, the yeast fitness amounted to 0.753.
On to GUUCCGUUGGCGUAAUGGUAACGCGUCUCCCUCCUAAGGAGAAGACUGUGAGUUCGAGUCCCGUACGGCACG, for which the yeast fitness was found to be 0.61.
Regarding GUUCCGUUGGCGUAAUGGUAACGCGUCUCCCUCCUAAGGAGAAGACUGUGGGUUCCAGUCCCGUACGGAACG, the yeast fitness amounted to 0.58.
The value for GUUCCGUUGGCGUAAUGGUAACGCGUCUCCCUCCUAAGGAGAAGACUGUGGGUUCUAGUCCCGUACGGAACG was 0.677.
In the case of GUUCCGUUGGCGUAAUGGUAACGCGUCUCCCUCCUAAGGAGAAGACUGUGGGUUCAAGUCCCGUACGGAACG, the yeast fitness turned out to be 1.03.
The value for GUUCCGUUGGCGUAAUGGUAACGCGUCUCCCUCCUAAGGAGAAGACUGUGGGCUCGAGUCCCGUACGGAACG was 0.691; that for GUUCCGUUGGCGUAAUGGUAACGCGUCUCCCUCCUAAGGAGAAGACUGUGGGUCCGAGUCCCGUAGGGAACG was no more than 0.5; that for GUUCCGUUGGCGUAAUGGUAACGCGUCUCCCUCCUAAGGAGAAGACUGUGGGUUCGAGUCCCCUACCGAACG was 0.53.
On to GUUCCGUUGGCGUAAUGGUAACGCGUCUCCCUCCUAAGGAGAAGACUGGGGGUUCAAGUCCCGUACGGAACG, for which the yeast fitness turned out to be 0.838.
For GUUCCGUUGGCGUAAUGGUAACGCGUCUCCCUCCUAAGGAGAAGACUGCAGGUUCGAGUCCCGUACGGUACG, the yeast fitness worked out at 1.
As to GUUCCGUUGGCGUAAUGGUAACGCGUCUCCCUCCUAAGGAGAAGACUGUGGGUUCGACUCCCGUACGGAACG, the yeast fitness was determined as 1.
The figure for GUUCCGUUGGCGUAAUGGUAACGCGUCUCCCUCCUAAGGAGAAGACUGGGGGUACGAGUCCCGUACGUUACG is 0.566; for GUUCCGUUGGCGUAAUGGUAACGCGUCUCCCUCCUAAGGAGAAGACUGGGGGUGCGAGUCCCGUACGGAACG it is 0.625.
On to GUUCCGUUGGCGUAAUGGUAACGCGUCUCCCUCCUAAGGAGAAGACUGGGGGUACGAGUCCCGUACGGAACG, for which the yeast fitness turned out to be 0.637.
The figure for GUUCCGUUGGCGUAAUGGUAACGCGUCUCCCUCCUAAGGAGAAGACUGGGGGCUAGAGUCCCAUACGGAACG is no more than 0.5; for GUUCCGUUGGCGUAAUGGUAACGCGUCUCCCUCCUAAGGAGAAGACUGUGGGUUCGAGUCCCGUACGGAACG it is 0.995.
Take GUUCCGUUGGCGUAAUGGUAACGCGUCUCCCUCCUAAGGAGAAGACUGGGGGUUCAAGUCCCGUCCGGAACG: the yeast fitness is 0.543.
The value for GUUCCGUUGGCGUAAUGGUAACGCGUCUCCCUCCUAAGGAGAAGACUGUGGGUUUGAAUCCCGUACGGAACG was no more than 0.5.
